Results pooled from the literature.
Compare with care: the assays were run in different laboratories. Values after ≈ are worked out from the molar mass of the structure shown.
Organism: Pseudomonas aeruginosa

Cc1[nH]c(C(=O)Nc2ccc(C(=O)NCC(=O)O)cc2N2CC[C@H](N)C2)c(Cl)c1Cl.Cl  MIC (microbial growth, broth dilution; ATCC27853): > 32 µg/mL
O=C(C=Cc1ccc(O)c(O)c1)OCCc1ccccc1  MIC (microbial growth, broth dilution; ATCC27853): 64 µg/mL (≈ 225 µM)
COc1cc(C#CC(=O)c2ccc(C(F)(F)F)cc2)ccc1O  activity vs control (microbial growth, absorbance; 10 µM, 24 h): 102%
Cl.O=C(O)CNC(=O)c1ccc(NC(=O)c2cc(Br)c(Br)[nH]2)c(N2CCNCC2)c1  MIC (microbial growth, broth dilution; ATCC27853): > 32 µg/mL
O=C(C=Cc1ccc(O)c(O)c1)Oc1cccc2cccnc12  MIC (microbial growth, broth dilution; ATCC27853): 4 µg/mL (≈ 13 µM)
C[C@@H](O)[C@H]1C(=O)N2C(C(=O)O)=C(SCCN=CN)C[C@H]12  inhibition zone (microbial growth, disc diffusion; 2000 µg/mL, 24 h): 17 mm
COc1cc(C#CC(=O)CC(C)C)ccc1O  activity vs control (microbial growth, absorbance; 100 µM, 24 h): 87%
COc1cc(C=Nc2ccc([N+](=O)[O-])cc2)ccc1O  inhibition zone (microbial growth, disc diffusion; 2000 µg/mL, 24 h): 14.2 mm
COc1cccc(C(=O)C#Cc2ccc(O)c(OC)c2)c1  activity vs control (microbial growth, absorbance; 100 µM, 24 h): 82%
Cc1[nH]c(C(=O)Nc2ccc(C(=O)NCC(=O)O)cc2N2CC[C@H](NC(=O)OC(C)(C)C)C2)c(Cl)c1Cl  MIC (microbial growth, broth dilution; ATCC27853): > 32 µg/mL
Cc1ccccc1NC(=O)C=Cc1ccc(O)c(O)c1  MIC (microbial growth, broth dilution; ATCC27853): 8 µg/mL (≈ 29.7 µM)
COc1cc(C#CC(O)c2ccccc2)ccc1O (stereo not drawn)  activity vs control (microbial growth, absorbance; 100 µM, 24 h): 82%
Cc1[nH]c(C(=O)Nc2ccc(C(=O)NCc3n[nH]c(=O)o3)cc2N2CCN(C(=O)OC(C)(C)C)CC2)c(Cl)c1Cl  MIC (microbial growth, broth dilution; ATCC27853): > 32 µg/mL
CN[C@H](CC(C)C)C(=O)N[C@H]1C(=O)N[C@@H](CC(N)=O)C(=O)N[C@H]2C(=O)N[C@H]3C(=O)N[C@H](C(=O)N[C@H](C(=O)O)c4cc(O)cc(O)c4-c4cc3ccc4O)[C@H](O)c3ccc(c(Cl)c3)Oc3cc2cc(c3O[C@@H]2O[C@H](CO)[C@@H](O)[C@H](O)[C@H]2O[C@H]2C[C@](C)(N)[C@H](O)[C@H](C)O2)Oc2ccc(cc2Cl)[C@H]1O  MBC (microbial killing; ATCC47085): 1000 µg/mL (≈ 690 µM)
COc1cc(C#C[C@H](O)CC(C)C)ccc1O  activity vs control (microbial growth, absorbance; 100 µM, 24 h): 98%
O=C(C=Cc1ccc(O)c(O)c1)Oc1ccccc1  MIC (microbial growth, broth dilution; ATCC27853): 8 µg/mL (≈ 31.2 µM)
Cl.N[C@@H]1CCN(c2cc(C(=O)NCC(=O)O)ccc2NC(=O)c2cc(Br)c(Br)[nH]2)C1  MIC (microbial growth, broth dilution; ATCC27853): > 32 µg/mL
OC(C#Cc1ccc(F)c(F)c1)c1ccccc1Cl (stereo not drawn)  activity vs control (microbial growth, absorbance; 100 µM, 24 h): 97%
